Assay results: ChEMBL document CHEMBL4837261, “Optimization of TopoIV Potency, ADMET Properties, and hERG Inhibition of 5-Amino-1,3-dioxane-Linked Novel Bacterial Topoisomerase Inhibitors: Identification of a Lead with In Vivo Efficacy against MRSA” (J Med Chem, 2021)
≈ marks a conversion by molar mass, not a printed value.

Assays:
[1] = system: Streptococcus pneumoniae; assay: Antibacterial activity against Streptococcus pneumoniae by CLSI method; type: functional
[2] = system: Staphylococcus aureus; assay: Antibacterial activity against Staphylococcus aureus harbouring GyrA D83N mutant by CLSI method; type: functional
[3] = system: Staphylococcus aureus; assay: Selectivity ratio of IC50 for inhibition of Staphylococcus aureus Gyrase D83N mutant to IC50 for inhibition of Staphylococcus aureus Gyrase
Method in brief: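 Ratio of two IC50s: the IC50 from the D83N mutant gyrase supercoiling assay (commercial kit) divided by the IC50 from the gel-based wild-type S. aureus gyrase supercoiling assay.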

[4] = system: Staphylococcus aureus; assay: Antibacterial activity against Staphylococcus aureus ATCC 29213 by CLSI method; type: functional
[5] = system: Staphylococcus aureus; assay: Antibacterial activity against methicillin-resistant Staphylococcus aureus USA300 by CLSI method; type: functional
[6] = system: Staphylococcus aureus; assay: Selectivity index, ratio of IC50 for inhibition of Staphylococcus aureus topoisomerase IV decatenation activity to IC50 for inhibition of Staphylococcus aureus DNA gyrase supercoiling activity
Method in brief: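 Both IC50s were measured in gel-based assays with S. aureus enzymes: supercoiling inhibition for DNA gyrase and decatenation inhibition for TopoIV. The ratio is TopoIV IC50 divided by gyrase IC50.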

[7] = system: Acinetobacter baumannii; assay: Antibacterial activity against Acinetobacter baumannii by CLSI method; type: functional
[8] = system: Staphylococcus aureus; assay: Antibacterial activity against Staphylococcus aureus 3527 by CLSI method; type: functional
[9] = target: DNA gyrase (Staphylococcus aureus, UniProt P0A0K8+P20831); assay: Inhibition of Staphylococcus aureus Gyrase supercoiling activity assessed as reduction in supercoiling pBR322 DNA by measuring relaxation by bromophenol blue staining based TAE gel method; type: protein-complex assay
[10] = system: Staphylococcus aureus; assay: Antibacterial activity against Staphylococcus aureus by CLSI method; type: functional
Method in brief: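 MICs were determined by broth microdilution per CLSI guidelines, in triplicate at minimum. Strains were S. aureus ATCC 29213, MRSA USA300 and a cystic fibrosis respiratory isolate, and ranges are given where seen.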

[11] = target: Topoisomerase IV (Staphylococcus aureus, UniProt P0C1S7+P0C1U9); assay: Inhibition of Staphylococcus aureus topoisomerase IV decatenation activity using kDNA as substrate by ethidium bromide/bromophenol blue staining based agarose gel electrophoresis analysis; type: protein-complex assay
[12] = system: Enterococcus sp.; assay: Antibacterial activity against Enterococcus sp. by CLSI method; type: functional
[13] = system: Staphylococcus aureus; assay: Antibacterial activity against cystic fibrosis isolate Staphylococcus aureus by CLSI method; type: functional
[14] = target: DNA gyrase (Staphylococcus aureus, UniProt P0A0K8+P20831, D83N); assay: Inhibition of Staphylococcus aureus DNA Gyrase D83N mutant assessed as reduction in supercoiling pBR322 DNA by measuring relaxation by bromophenol blue staining based TAE gel method
[15] = Growth inhibition of human K/VP.5 cells incubated for 48 hrs by NBTI cell counting analysis; type: functional; settings: K562, 48 h

SMILES	MIC50 [1]	MIC [2]	Ratio IC50 [3]	MIC [4]	MIC [5]	Ratio IC50 [6]	MIC50 [7]	MIC [8]	IC50 [9]	MIC50 [10]	IC50 [11]	MIC50 [12]	MIC [13]	IC50 [14]	IC50 [15]
COc1ccc2ncc(F)c(C[C@H](O)[C@H]3OC[C@H](NCc4cc5c(nn4)OCCS5)CO3)c2c1	1 µg/mL (≈ 2.05 µM)	8 µg/mL (≈ 16.4 µM)	336	0.25 µg/mL (≈ 0.512 µM)	0.5 µg/mL (≈ 1.02 µM)	87	> 64 µg/mL	0.5 µg/mL (≈ 1.02 µM)	56 nM	0.5 µg/mL (≈ 1.02 µM)	4.8 µM	0.25 µg/mL (≈ 0.512 µM)	0.25 µg/mL (≈ 0.512 µM)	19 µM	–
COc1ccc2ncc(F)c(C(O)C[C@H]3OC[C@H](NCc4cc5c(cn4)OCCO5)CO3)c2c1 (mixture of isomers)	–	16 µg/mL (≈ 33.9 µM)	–	0.5 µg/mL (≈ 1.06 µM)	1 µg/mL (≈ 2.12 µM)	–	–	1 µg/mL (≈ 2.12 µM)	–	–	14 µM	–	0.5 µg/mL (≈ 1.06 µM)	–	> 100 µM
COc1ccc2ncc(F)c(C[C@H](O)[C@H]3OC[C@H](NCc4cc5c(nn4)OCCO5)CO3)c2c1	–	16 µg/mL (≈ 33.9 µM)	60	1 µg/mL (≈ 2.12 µM)	2 µg/mL (≈ 4.23 µM)	10	–	2 µg/mL (≈ 4.23 µM)	840 nM	–	8.5 µM	–	0.5 µg/mL (≈ 1.06 µM)	51 µM	–
COc1ccc2ncc(F)c(C[C@H](O)[C@H]3OC[C@H](NCc4cc5c(cn4)OCS5)CO3)c2n1	–	1 µg/mL (≈ 2.11 µM)	–	0.06 µg/mL (≈ 0.126 µM)	0.125 µg/mL (≈ 0.263 µM)	–	–	0.125 µg/mL (≈ 0.263 µM)	99 nM	–	0.43 µM	–	0.25 µg/mL (≈ 0.527 µM)	5.9 µM	118 µM
COc1ccc2ncc(F)c(C[C@H](O)[C@H]3OC[C@H](NCc4cnc5c(n4)OCCO5)CO3)c2n1	–	8 µg/mL (≈ 16.9 µM)	80	0.25 µg/mL (≈ 0.528 µM)	1 µg/mL (≈ 2.11 µM)	52	–	1 µg/mL (≈ 2.11 µM)	360 nM	–	19 µM	–	0.125 µg/mL (≈ 0.264 µM)	29 µM	–
COc1ccc2ncc(F)c(C(O)C[C@H]3OC[C@H](NCc4ccc(Cl)c(Cl)c4)CO3)c2c1 (mixture of isomers)	–	4 µg/mL (≈ 8.31 µM)	–	≤ 0.25 µg/mL	0.5 µg/mL (≈ 1.04 µM)	–	–	≤ 0.25 µg/mL	160 nM	–	8.1 µM	–	0.5 µg/mL (≈ 1.04 µM)	–	24.5 µM
COc1ccc2ncc(F)c(C[C@H](O)[C@H]3OC[C@H](NCc4ccc(Cl)c(Cl)c4)CO3)c2n1	4 µg/mL (≈ 8.29 µM)	4 µg/mL (≈ 8.29 µM)	–	≤ 0.25 µg/mL	0.125 µg/mL (≈ 0.259 µM)	–	> 64 µg/mL	0.125 µg/mL (≈ 0.259 µM)	160 nM	0.06 µg/mL (≈ 0.124 µM)	1.1 µM	0.06 µg/mL (≈ 0.124 µM)	0.125 µg/mL (≈ 0.259 µM)	5.5 µM	22.2 µM
COc1ccc2ncc(F)c(C(O)C[C@H]3OC[C@H](NCc4ccc5c(c4)OCCO5)CO3)c2n1 (mixture of isomers)	–	8 µg/mL (≈ 17 µM)	–	≤ 0.25 µg/mL	0.25 µg/mL (≈ 0.53 µM)	–	–	≤ 0.25 µg/mL	22 nM	–	3.2 µM	–	0.5 µg/mL (≈ 1.06 µM)	–	39.2 µM
COc1ccc2ncc(F)c(C[C@H](O)[C@H]3OC[C@H](NCc4ccc(C)cc4)CO3)c2c1	–	8 µg/mL (≈ 18.8 µM)	–	0.25 µg/mL (≈ 0.586 µM)	0.5 µg/mL (≈ 1.17 µM)	294	–	0.5 µg/mL (≈ 1.17 µM)	14 nM	–	4.1 µM	–	0.25 µg/mL (≈ 0.586 µM)	–	–
COc1ccc2ncc(=O)n(CC(O)[C@H]3OC[C@H](NCc4ccc5c(c4)OCCO5)CO3)c2c1 (mixture of isomers)	–	8 µg/mL (≈ 17 µM)	–	0.125 µg/mL (≈ 0.266 µM)	0.5 µg/mL (≈ 1.06 µM)	–	–	0.5 µg/mL (≈ 1.06 µM)	19 nM	–	4 µM	–	0.25 µg/mL (≈ 0.532 µM)	–	71.1 µM
COc1ccc2ncc(F)c(C(O)C[C@H]3OC[C@H](NCc4cc5c(cn4)OCCO5)CO3)c2n1 (mixture of isomers)	–	16 µg/mL (≈ 33.9 µM)	–	0.5 µg/mL (≈ 1.06 µM)	1 µg/mL (≈ 2.12 µM)	–	–	1 µg/mL (≈ 2.12 µM)	160 nM	–	8.8 µM	–	–	–	232 µM
COc1ccc2ncc(F)c(C[C@H](O)[C@H]3OC[C@H](NCc4cc5c(cn4)OCO5)CO3)c2n1	–	> 8 µg/mL	86	0.5 µg/mL (≈ 1.09 µM)	1 µg/mL (≈ 2.18 µM)	22	–	1 µg/mL (≈ 2.18 µM)	850 nM	–	18 µM	–	0.5 µg/mL (≈ 1.09 µM)	73 µM	–
COc1ccc2ccc(F)c(C[C@H](O)[C@H]3OC[C@H](NCc4ccc5c(n4)NC(=O)CO5)CO3)c2n1	–	2 µg/mL (≈ 4.13 µM)	–	0.25 µg/mL (≈ 0.516 µM)	0.25 µg/mL (≈ 0.516 µM)	–	–	0.25 µg/mL (≈ 0.516 µM)	95 nM	–	0.99 µM	–	0.5 µg/mL (≈ 1.03 µM)	69 µM	> 50 µM
